For 14 compounds, Drug uptake, IC50 and Activity results are on record in ChEMBL document CHEMBL1240469, “In vitro and in vivo studies on stilbene analogs as potential treatment agents for colon cancer” (Eur J Med Chem, 2010).

Series [1] concerns Serum. Briefly: Drug level in SCID mouse serum at 10 mg/kg, ip by GC-MS analysis. The format is ADME, organism-based. On the set-up: dose 10 mg/kg, route intraperitoneal. The conditions noted are these: in vivo. A digest of the protocol: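 Blood taken at autopsy from xenografted SCID mice after 3 weeks of daily i.p. dosing at 10 mg/kg. Serum (50 μL) was incubated with 1 M sodium acetate pH 5 for 60 min at 37 °C, extracted 3× with ethyl acetate, dried and redissolved. Analysed by GC-MS on a DB-5 column, with quantification against external-standard calibration curves at m/z 255, 298 or 270. Values given as mean ± std.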

Series [2] relates to Caco-2. Briefly: Cytotoxicity against human Caco-2 cells after 3 days by [3H]thymidine incorporation assay. The format is functional, cell-based. A digest of the protocol: (§1)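 Cells kept in DMEM with 10% FBS at 37 °C, 5% CO2, then plated at 20,000 cells/well. Exposed to a range of concentrations for 3 days at 37 °C, final DMSO 0.1% or less, with DMSO controls. IC50 reported.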
(Uptake of a labelled nucleoside into DNA is a usual measure of proliferation.)

In series [3] the test system is HT-29. Nature of the series: Cytotoxicity against human HT-29 cells after 3 days by [3H]thymidine incorporation assay. It counts as functional, cell-based. In short, it runs like this: as §1
Series [4] concerns HT-29. Nature of the series: Antitumor activity against human HT-29 cells xenografted in SCID mouse assessed as reduction tumor volume at 10 mg/kg, ip qd for 3 weeks (reference value: 1087 +/- 138.9 mm'3). The format is functional. The conditions noted are these: route intraperitoneal. On the technique in general: In xenograft studies the graft and the host belong to different species.

The subject of series [5] is HT-29. Briefly: Antitumor activity against human HT-29 cells xenografted in SCID mouse assessed as reduction tumor weight at 10 mg/kg, ip qd for 3 weeks (reference value: 0.72 +/- 0.1 g). The format is functional. The conditions noted are these: route intraperitoneal.
The test system of series [6] is Mus musculus. Briefly: Toxicity in SCID mouse assessed as effect on body weight at 10 mg/kg, ip qd for 3 weeks (reference value: 20.4 +/- 0.4 g). The conditions noted are these: in vivo, 504 h. It counts as organism-based. Also on record: dose 10 mg/kg, route intraperitoneal.
Series [7] deals with HT-29. Briefly: Induction of apoptosis in human HT-29 cells assessed as caspase3 activity. It counts as functional, cell-based.
In series [8] the test system is HT-29. Nature of the series: Up-regulation of p27 expression level in human HT-29 cells by Western blotting. The format is functional, cell-based. A digest of the protocol: (§2)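 Xenograft tumors from treated SCID mice were homogenized in lysis buffer and pooled by group. Primary antibodies (PCNA or p27) were applied overnight at 4 °C, followed by HRP secondary for 1 h. Bands detected by chemiluminescence, with β-actin as loading control.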
A general note: A western blot detects proteins with antibodies after separation by electrophoresis.

For series [9], the system named is HT-29. Nature of the series: Up-regulation of p27 expression level in human HT-29 cells by immunohistochemistry analysis. The format is functional, cell-based. A digest of the protocol:
(§3)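 Paraffin sections of xenograft tumors, 4 μm thick, incubated overnight with anti-PCNA (1:1000) or anti-p27 (1:50), then biotinylated secondary, avidin-biotin peroxidase and diaminobenzidine, with hematoxylin counterstain. Five random fields per slide were imaged at 400×. PCNA was reported as labeling index (positive cells/total ×100, averaged per tumor); p27 as integrated optical density averaged per tumor and per group; ± SE.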

The test system of series [10] is HT-29. Nature of the series: Induction of apoptosis in human HT-29 cells assessed as PARP cleavage. It counts as functional, cell-based.
The test system of series [11] is HT-29. Briefly: Reduction of proliferating cell nuclear antigen level in human HT-29 cells by Western blotting. It counts as functional, cell-based. In short, it runs like this: as §2
Series [12] concerns HT-29. Nature of the series: Reduction of proliferating cell nuclear antigen level in human HT-29 cells by immunohistochemistry analysis. It counts as functional, cell-based. In short, it runs like this: as §3

Calls of active or inactive are those of the source. The rule behind the calls is not given here. Where only a bound is given, the exact number is not on record here.

Compound `COc1cc(/C=C\c2ccc(N)cc2)cc(OC)c1` gave a Drug uptake in [1] of 109.1 ng/mL.
As to `COc1cc(/C=C/c2ccc(S)cc2)cc(OC)c1`, the IC50 in [2] and in series [3] was greater than 10 µM in each case.
`COC(=O)c1ccc(/C=C\c2cc(OC)cc(OC)c2)cc1` yielded a Drug uptake in series [1] of 18.8 ng/mL.
`COc1cc(/C=C/c2ccc(OC3OC(CO)C(O)C(O)C3O)cc2)cc(OC)c1` (stereo not drawn): the 50% inhibitory concentration (IC50) in [2] and in series [3] was greater than 10 µM each time.
`COc1cc(/C=C/c2ccc(F)cc2)cc(OC)c1`: the IC50 in series [2] and in [3] was greater than 10 µM each time.
As to `COc1ccc(/C=C\c2cc(O)cc(O)c2)cc1`, the IC50 in series [2] and in [3] was greater than 30 µM in each case.
For the compound `COc1cc(/C=C/c2ccc(N)cc2)cc(OC)c1`, the Drug uptake in [1] was 99 ng/mL.
As for `COc1cc(/C=C\c2ccc(F)cc2)cc(OC)c1`, the IC50 in series [2] and in [3] was greater than 10 µM throughout.
For the compound `COC(=O)c1ccc(/C=C/c2cc(OC)cc(OC)c2)cc1`, the Drug uptake in series [1] is 54.6 ng/mL.
As to `COc1cc(O)cc(/C=C/c2ccc(O)cc2)c1`, the IC50 (as a rule, the concentration needed to halve the response being measured) came to 19.2 µM in [2] and 33.5 µM in series [3].
Regarding `COc1ccc(/C=C\c2cc(OC)cc(OC)c2)cc1` [8Z-3,4',5-TRIMETHOXYSTILBENE], the Activity in series [4] is 1023.6 mm3; in [5] it was 0.61 g; in series [6], 19.8 g. This compound yielded a Drug uptake in series [1] of 15.5 ng/mL. Besides, the values for the IC50 in series [2] and in series [3] were 0.08 µM and 0.04 µM, respectively.
`COc1cc(/C=C/c2ccc(O)cc2)cc(OC)c1` [PTEROSTILBENE]: the half-inhibitory concentration (IC50) in [2] was 14.5 µM; in series [3], 23.8 µM.
As for `COc1ccc(/C=C/c2cc(O)cc(O)c2)cc1` [RESVERATROL 4'-METHYL ETHER], the IC50 in [2] was greater than 30 µM; in series [3], 24.5 µM.
For `COc1ccc(/C=C/c2cc(OC)cc(OC)c2)cc1` [TRISMETHOXYRESVERATROL], the results for the Activity in series [4], in [5] and in series [6] were 590.3 mm3, 0.57 g and 19.5 g, respectively. For the same compound, the result in series [7] and in series [10] was inactive. For the same compound, the outcome in [8], in series [9], in [11] and in [12] was Active. This compound returned a Drug uptake in series [1] of 69.9 ng/mL. Moreover, the figures for the IC50 in [2] and in series [3] were 12 µM and 16.1 µM, respectively.
